Experiment [1] has as its target T1, Amine oxidase [flavin-containing] B (Rattus norvegicus, UniProt P19643).
T1 sequence (P19643 whole entry): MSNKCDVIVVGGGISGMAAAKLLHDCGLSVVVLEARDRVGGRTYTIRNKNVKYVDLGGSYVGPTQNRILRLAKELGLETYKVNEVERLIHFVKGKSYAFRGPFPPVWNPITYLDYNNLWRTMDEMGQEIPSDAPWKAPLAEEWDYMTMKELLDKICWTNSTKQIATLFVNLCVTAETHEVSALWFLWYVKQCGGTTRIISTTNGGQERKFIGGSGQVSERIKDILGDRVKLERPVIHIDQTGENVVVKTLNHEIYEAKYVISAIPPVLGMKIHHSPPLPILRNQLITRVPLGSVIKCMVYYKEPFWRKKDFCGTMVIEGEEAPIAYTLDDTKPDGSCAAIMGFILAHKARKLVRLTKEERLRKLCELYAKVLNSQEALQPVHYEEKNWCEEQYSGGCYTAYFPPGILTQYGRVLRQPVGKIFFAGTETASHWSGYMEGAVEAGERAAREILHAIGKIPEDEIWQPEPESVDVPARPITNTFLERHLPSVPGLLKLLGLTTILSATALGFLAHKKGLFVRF
The experiment in a line: Binding affinity to MAOB imidazoline binding site in rat brain mitochondrial homogenate assessed as 4-hydroxyquinoline production by spectrophotometry. Format: tissue-based. The method in brief:
(§1)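 Rat brain mitochondrial homogenates, with protein measured by Bradford. Fractions were preincubated for 5 min at 37 °C with 250 nM selegiline (MAO-A assay) or 250 nM clorgyline (MAO-B assay). Compounds were added in DMSO, followed 5 min later by kynuramine at its KM for each isoform. Incubation ran 30 min at 37 °C and was stopped with trichloroacetic acid, then centrifuged. 4-Hydroxyquinoline was read at 314 nm, or by fluorescence (ex 315/em 380 nm) if compounds interfered.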

Experiment [2] addresses T2, Amine oxidase [flavin-containing] A (Rattus norvegicus, UniProt P21396).
T2 sequence (P21396 whole entry): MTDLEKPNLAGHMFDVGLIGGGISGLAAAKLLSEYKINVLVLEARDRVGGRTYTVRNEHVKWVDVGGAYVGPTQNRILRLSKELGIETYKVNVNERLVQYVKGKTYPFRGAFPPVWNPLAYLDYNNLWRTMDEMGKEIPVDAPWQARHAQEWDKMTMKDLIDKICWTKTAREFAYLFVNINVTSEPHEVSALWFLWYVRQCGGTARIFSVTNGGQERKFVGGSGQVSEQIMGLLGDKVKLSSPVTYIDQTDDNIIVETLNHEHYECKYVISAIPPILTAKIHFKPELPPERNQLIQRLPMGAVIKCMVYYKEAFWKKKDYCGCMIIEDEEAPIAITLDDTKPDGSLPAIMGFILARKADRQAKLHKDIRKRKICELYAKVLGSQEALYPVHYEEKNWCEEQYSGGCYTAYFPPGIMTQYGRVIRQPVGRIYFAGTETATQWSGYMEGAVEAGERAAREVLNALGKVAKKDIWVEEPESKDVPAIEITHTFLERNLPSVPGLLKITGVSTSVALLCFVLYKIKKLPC
The experiment is described as follows: Binding affinity to MAOA imidazoline binding site in rat brain mitochondrial homogenate assessed as 4-hydroxyquinoline production by spectrophotometry. Format: tissue-based. In short, it runs like this:
as §1

The species named for experiment [3] is Rattus norvegicus. The experiment is described as follows: Selectivity index, ratio of Ki rat for MAOA to Ki for rat MAOB.
Experiment [4] is filed under the species Rattus norvegicus. The experiment in a line: Selectivity index, ratio of Ki rat for MAOB to Ki for rat MAOA.

Structures are written as SMILES. Bounds are passed on as bounds.

Turning to `COc1cc(C2=NCCN2)cc(OC)c1OC`, the Ki was 1000 µM in experiment [1] and 114 µM in experiment [2]. In addition, the Ratio Ki in the experiment filed under Rattus norvegicus [3] stood at 0.114.
For the molecule `c1ccc2cc(C3=NCCN3)ccc2c1` [BENAZOLINE], the Ki in experiment [1] amounted to 1.49 µM; in experiment [2], 13.9 µM. In the experiment filed under Rattus norvegicus [3], the Ratio Ki amounted to 9.32.
With `COc1ccc(C2=NCCN2)cc1OC`, the Ki turned out to be 1000 µM in experiment [1] and 13.6 µM in experiment [2]. Further, the Ratio Ki in the experiment listed under Rattus norvegicus [4] came to 73; in the experiment listed under Rattus norvegicus [3], 0.013.
For `c1coc(C2=NCCN2)c1`, the Ki in experiment [1] and in experiment [2] was > 1000 µM each time.
On to `Clc1ccccc1C1=NCCN1`, for which the Ki was 24.6 µM in experiment [1] and > 1000 µM in experiment [2]. Besides, in the experiment filed under Rattus norvegicus [3], the Ratio Ki is > 40.7.
On to `Cc1ccc(C2=NCCN2)cc1`, for which the Ki in experiment [1] was 13.1 µM; in experiment [2], 102 µM. Also, the Ratio Ki in the experiment filed under Rattus norvegicus [3] was determined as 7.79.
The corresponding values for `O=[N+]([O-])c1cccc(C2=NCCN2)c1` are 19.3 µM, > 1000 µM and > 51.9.
For `c1ccc(C2=NCCN2)nc1`, the Ki was 25.3 µM in experiment [1] and > 1000 µM in experiment [2]. In addition, the Ratio Ki in the experiment listed under Rattus norvegicus [3] was > 39.5.
The corresponding values for `Clc1ccc(C2=NCCN2)cc1` are 5.35 µM, 166 µM and 31.1.
Turning to `c1ccc2nc(C3=NCCN3)ccc2c1`, in experiment [1], the IC50 amounted to 13.3 µM and the Ki was 5.32 µM. In experiment [2], the IC50 was 12.7 µM and the Ki is 4.86 µM. The Ratio Ki in the experiment listed under Rattus norvegicus [3] turned out to be 0.91.
With `O=[N+]([O-])c1ccc(C2=NCCN2)cc1`, the Ki in experiment [1] is > 1000 µM; in experiment [2], 181 µM. Moreover, the Ratio Ki in the experiment filed under Rattus norvegicus [3] is < 0.181.
With `O=C(Oc1ccc(C2=NCCN2)cc1)c1ccccc1`, the Ki in experiment [1] was determined as 1.38 µM; in experiment [2] it was 12.8 µM. For the same molecule, the Ratio Ki in the experiment filed under Rattus norvegicus [3] came out at 9.27.
Turning to `COc1ccc(C2=NCCN2)cc1`, the Ki amounted to 32.7 µM in experiment [1] and 15.8 µM in experiment [2]. The Ratio Ki in the experiment filed under Rattus norvegicus [3] was determined as 0.48.
For the molecule `Clc1ccc(C2=NCCN2)c(Cl)c1`, the figures for the Ki in experiment [1] and in experiment [2] were 3.98 µM and 28.8 µM, respectively. The Ratio Ki in the experiment listed under Rattus norvegicus [3] was 10.5.
Take `c1ccc2oc(C3=NCCN3)cc2c1`: the IC50 in experiment [1] stood at 9.1 µM; in experiment [2], 65 µM. For the same molecule, the Ki was 3.63 µM in experiment [1] and 24.9 µM in experiment [2].
As for `c1ccc(C2=NCCN2)cc1`, the Ki in experiment [1] is 21.3 µM; in experiment [2], 28.8 µM. Further, the Ratio Ki in the experiment filed under Rattus norvegicus [3] came out at 1.35.

The values are drawn from ChEMBL document CHEMBL1154534, “Ultrasound promoted synthesis of 2-imidazolines in water: a greener approach toward monoamine oxidase inhibitors” (Bioorg Med Chem Lett, 2009).
